An excerpt weighted towards active compounds, which were near 1.8% of everything screened.
HKDC1 inh: HKDC1 hexokinase inhibitors, primary screen, biochemical, fluorescence, uHTS; Q2TB90; recombinant HKDC1, G6PDH/diaphorase resazurin coupled fluorescence; inhibition, % at 20 µM; 340,000 tested, 0.16% active; AID 493160, 2011;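 active = inhibition above about 35% when tested at 20 µM, limit read from the data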
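Incubation: 90 min at room temperature in dark / Material: recombinant HKDC1 (HK5) hexokinase enzyme, produced in-house / Quantity: enzyme 5 µg/mL final / Compound: one dose of 20 µM, 1% DMSO / Reagent: glucose and ATP substrates / Buffer or medium: Tris pH 8.0 buffer with MgCl2, Tween-20, BSA, BME / Technique: resorufin fluorescence at 613 nm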
STEP block: STEP phosphatase inhibitors, primary screen, biochemical, fluorescence intensity, uHTS. 360,000 tested, 0.25% active. AID 588621, 2011. recombinant STEP, OMFP fluorogenic substrate. Tyrosine-protein phosphatase non-receptor type 5 (Homo sapiens), P54829. inhibition, % at 20 µM;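 active = inhibition at 20 µM, scaled per plate between control wells, above about 37%, limit read from the data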
Target sequence (P54829 whole entry, looked up): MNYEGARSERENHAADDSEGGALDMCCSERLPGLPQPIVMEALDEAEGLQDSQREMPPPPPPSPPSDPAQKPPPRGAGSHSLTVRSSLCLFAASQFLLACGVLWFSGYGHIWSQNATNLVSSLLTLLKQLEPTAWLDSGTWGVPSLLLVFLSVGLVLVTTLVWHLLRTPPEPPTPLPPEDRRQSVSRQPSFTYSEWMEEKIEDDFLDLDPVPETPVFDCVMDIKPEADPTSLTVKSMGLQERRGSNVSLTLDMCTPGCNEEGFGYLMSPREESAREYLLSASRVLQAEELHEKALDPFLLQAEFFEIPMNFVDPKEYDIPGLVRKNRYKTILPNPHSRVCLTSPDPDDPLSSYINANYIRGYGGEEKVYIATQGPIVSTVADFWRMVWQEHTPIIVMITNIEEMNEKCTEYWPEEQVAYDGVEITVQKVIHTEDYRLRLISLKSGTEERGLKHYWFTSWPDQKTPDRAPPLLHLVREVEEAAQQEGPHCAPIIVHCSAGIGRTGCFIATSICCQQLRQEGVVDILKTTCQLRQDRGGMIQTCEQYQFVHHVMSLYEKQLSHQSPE
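Also added – OMFP at 25 µM · Test system – STEP tyrosine phosphatase · Technique – FITC-channel fluorescence of OMFP product · Schedule – 20 min at room temperature, dark · Evaluation – control-normalized % inhibition with plate pattern correction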
LMPTP block: LMPTP phosphatase inhibitors, primary screen, biochemical, fluorescence intensity, uHTS; Low molecular weight phosphotyrosine protein phosphatase (Homo sapiens), P24666; 360,000 tested, 0.22% active; AID 651560, 2012; recombinant LMPTP-A, OMFP fluorogenic substrate; inhibition, % at 20 µM;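 active = compounds that cut the enzyme signal by at least half of the control window in the single-dose screen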
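Test system: LMPTP-A phosphatase enzyme; input: 0.625 nM LMPTP-A final; reagent: OMFP substrate, 400 µM final; compound dosing: 20 µM single dose, 3% DMSO; incubation: 50 min dark incubation at room temperature; measured by: endpoint fluorescence intensity from OMFP dephosphorylation; measure: % inhibition relative to no-enzyme and uninhibited control wells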
DNMT1 inh: human DNMT1 methyltransferase inhibitors, primary screen, biochemical, molecular beacon, fluorescence, HinP1I cleavage, uHTS; inhibition (reported as % activation of signal), % at 10 µM; 360,000 tested, 0.83% active; in the data active = inhibition above about 50%
SUMO1-SIM PPI: modulators of SUMO1 protein-protein interactions, primary screen, biochemical, uHTS; Small ubiquitin-related modifier 1 (Homo sapiens), P63165; SUMO1 binding to a labelled peptide, TR-FRET, 1 h; inhibition, % at 20 µM; 360,000 tested, 0.33% active; AID 602429, 2012; in the data active = inhibition above about 37%
Scp-1 inhibitor: Scp-1 phosphatase inhibitors, primary screen, biochemical, colorimetric, uHTS. Carboxy-terminal domain RNA polymerase II polypeptide A small phosphatase 1 (Homo …. AID 493091, 2011. 340,000 tested, 0.88% active. Recombinant Scp1, phosphopeptide, malachite green phosphate absorbance. inhibition, % at 20 µM;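 active = inhibition above about 50% at 20 µM, limit read from the data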
Target sequence (Q9GZU7 76-261 limits assumed): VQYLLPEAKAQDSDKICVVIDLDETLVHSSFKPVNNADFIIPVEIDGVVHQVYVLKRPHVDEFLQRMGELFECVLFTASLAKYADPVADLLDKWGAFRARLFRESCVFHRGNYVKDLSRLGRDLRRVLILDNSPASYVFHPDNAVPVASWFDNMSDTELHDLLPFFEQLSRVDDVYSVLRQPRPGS
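Material – SCP-1 phosphatase catalytic domain, residues 76-261 · Buffer or medium – Acidic Tris acetate buffer with magnesium and detergent · Also added – Phospho 17-mer peptide substrate · Compound – single 20 µM dose, 1% DMSO · Times – 45 min room-temperature reaction, 5 min colour, 30 min stabiliser · Technique – Phosphate-binding colour reagent, absorbance read at 630 nm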
DNMT1 interf DR: spectral interference with molecular beacon fluorescence, dose response, artefact control for DNMT1 inhibitor project, biochemical, fluorescent molecular beacon; spectral interference counter-screen; IC50, µM; shares compounds with DNMT1 inh; 200 tested, under 10 active; call rule not given here
DNMT1 confirm: DNMT1 methyltransferase inhibitor retest, confirmation, biochemical, molecular beacon, fluorescence, single concentration. shares compounds with DNMT1 inh. DNMT1 molecular beacon HinP1I cleavage. inhibition, % at 10 µM. 2,300 tested, 8% active;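 active = average inhibition of at least 30% in the single-concentration confirmation test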
DNMT1 interf: shows spectral interference in the DNMT1 beacon assay | shares compounds with DNMT1 inh | DNMT1 molecular beacon spectral interference counterscreen, fluorescence 485/520 | activation (fluorescence interference), % at 10 µM | 2,300 tested, 1% active | AID 602387;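 active = activation of at least 30% at 10 µM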;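 note: DNMT1 catalytic domain with a HinP1I cleavage step and a FAM/dabcyl DNA beacon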
Large screens that a line does not name were inactive (follow-up assays come after a bar, where shown).

COC(=O)C1=C(NC(C)=O)CCS1	none
COc1ccc(CCN2CC(C(=O)OCC(=O)Nc3c(C)nn(-c4ccccc4)c3C)CC2=O)cc1OC (stereo not drawn)	DNMT1 inh 86 | DNMT1 confirm inactive | DNMT1 interf inactive
O=C(Oc1ccc2c(c1)OCO2)c1cc2c(s1)CCC2	LMPTP block 52, DNMT1 inh 100, Scp-1 inhibitor 65 | DNMT1 confirm inactive | DNMT1 interf inactive
O=C(COC(=O)CCN1C(=O)/C(=C\C=C\c2ccccc2)SC1=S)Nc1cc(F)ccc1F	DNMT1 inh 75 | DNMT1 confirm inactive | DNMT1 interf inactive
CN(C)c1cccc(C(=O)OCC(=O)Nc2nccs2)c1	none
COc1ccc(C(CNC(=O)c2ccc(S(=O)(=O)Nc3cccc(C)c3C)cc2)N2CCOCC2)cc1 (stereo not drawn)	DNMT1 inh 95 | DNMT1 confirm inactive | DNMT1 interf inactive
O=C(N/N=C/c1ccc(OC(=O)c2ccc(Br)cc2)cc1)c1ccncc1	DNMT1 inh 57 | DNMT1 confirm inactive | DNMT1 interf inactive
CC(C)NC(=O)C1(C)CSCC(=O)N1Cc1cccc(F)c1 (stereo not drawn)	none (no result: HKDC1 inh, STEP block, DNMT1 inh, Scp-1 inhibitor)
Nc1nc2ccccc2cc1C(=O)NCc1ccc(-c2ccccc2)cc1	none (no result: HKDC1 inh, STEP block, DNMT1 inh, Scp-1 inhibitor)
O=C(NCCCN1CCCC1)c1ccc2c(c1)N(Cc1cccc(Cl)c1)C(=O)c1ccccc1S2(=O)=O	none (no result: HKDC1 inh, Scp-1 inhibitor)
O=C(Nc1ccccc1Cl)C1CC(=O)N(Cc2ccco2)C1 (stereo not drawn)	none
COc1ccc(CCn2c(N)c(C(=O)NCc3ccco3)c3nc4ccccc4nc32)cc1OC	DNMT1 inh 54, SUMO1-SIM PPI 44 | DNMT1 confirm inactive | DNMT1 interf inactive
CCSc1nc(CC)c2c(c1C#N)CCCC2	none
COc1ccc(-c2c(C#Cc3ccc(N(C)C)cc3)c3ccccc3n2C)cc1	DNMT1 inh 57 | DNMT1 confirm inactive | DNMT1 interf inactive
COc1ccc2[nH]c(C)c(-c3csc(N)n3)c2c1	DNMT1 inh 82 | DNMT1 confirm inactive | DNMT1 interf inactive
O=S1(=O)CC(N2CCCC2)CN1Cc1cn(Cc2ccc(Cl)cc2)nn1 (stereo not drawn)	none (no result: HKDC1 inh, STEP block, DNMT1 inh, Scp-1 inhibitor)
CCC1=NN2C(=N)/C(=C\c3ccc(SCc4ccco4)o3)C(=O)N=C2S1	DNMT1 inh 108, SUMO1-SIM PPI 54 | DNMT1 confirm inactive | DNMT1 interf inactive
O=C(OCc1cc(=O)n2cc(Br)ccc2n1)C1COc2ccccc2O1 (stereo not drawn)	none
O=C(NC1(C(F)(F)F)NC(=O)N(Cc2ccccc2)C1=O)c1cccs1 (stereo not drawn)	none
CCOC(=O)c1c(NC(=O)COC(=O)c2cnccn2)sc(C(=O)NC)c1C	none
Nc1ccc(Nc2ccccc2)c(S(=O)(=O)O)c1	STEP block 97, LMPTP block 70, DNMT1 inh 97, SUMO1-SIM PPI 58, Scp-1 inhibitor 83 | DNMT1 confirm inactive | DNMT1 interf inactive
CC(=O)n1nc(-c2ccc(C)cc2)nc1NCc1ccc(F)cc1	none
O=C(Cc1cn2ccsc2n1)Nc1nc2c(s1)CN(Cc1ccccc1)CC2	LMPTP block 61, DNMT1 inh 56 | DNMT1 confirm inactive | DNMT1 interf inactive
COc1ccc(/C=C(\C#N)C(=O)Nc2cc(C)c(Cl)cc2OC)cc1O	DNMT1 inh 70 | DNMT1 confirm inactive | DNMT1 interf inactive
O=C(CNC(=O)c1ccncc1)Nc1ccc(F)c(F)c1	none
CCn1c(CC(=O)Nc2ccccc2F)nnc1SCC(=O)N1CCN(c2ccccc2)CC1	DNMT1 inh 77 | DNMT1 confirm inactive | DNMT1 interf inactive
CCCn1c(N)c(C(=O)CN(C)CC(=O)Nc2ccc(F)cc2)c(=O)[nH]c1=O	none
COc1ccc(/C=N/NC(=O)c2ccc(NC(C)=O)cc2)cc1COc1ccc(F)cc1F	DNMT1 inh 77 | DNMT1 confirm inactive | DNMT1 interf inactive
NC(=O)CSc1nnc2n(N)c(=O)c3ccccc3n12	none
Cc1cccc(-n2nc3c(c2NC(=O)c2ccco2)CS(=O)C3)c1C (stereo not drawn)	none
Cc1cc(C(=O)N/N=C/c2cc(Br)ccc2OC(=O)c2ccccc2Cl)n[nH]1	none
Cc1ccc(OCC(=O)N/N=C/c2cccc3cccnc23)cc1	none
O=C(O)C1Nc2c(Cl)cc(Cl)c(Cl)c2C2C=CCC12 (stereo not drawn)	LMPTP block 70, DNMT1 inh 83, SUMO1-SIM PPI 63, Scp-1 inhibitor 63 | DNMT1 interf DR inactive | DNMT1 confirm 85 | DNMT1 interf inactive
COc1cc(C=NNc2ccccc2[N+](=O)[O-])cc(OC)c1OC	DNMT1 inh 53 (no result: HKDC1 inh, Scp-1 inhibitor) | DNMT1 confirm inactive | DNMT1 interf inactive
Cc1cc(C)c(C#N)c(N2CCCC2)n1	none
Cc1cc(=O)oc2cc(NC(=O)c3cccc(Br)c3)ccc12	DNMT1 inh 51 | DNMT1 confirm inactive | DNMT1 interf inactive
O=C(COC(=O)C12CC3CC(CC(C3)C1)C2)Nc1ccc([N+](=O)[O-])cc1Cl	DNMT1 inh 72 | DNMT1 confirm inactive | DNMT1 interf inactive
O=C(Nc1ccc(Br)cn1)c1cccc(-c2cc3ccccc3oc2=O)c1	DNMT1 inh 64 | DNMT1 confirm inactive | DNMT1 interf inactive
CC(=O)N1C(=O)c2cccc3cccc(c23)C(=O)N1C(C)=O	none (no result: STEP block, LMPTP block, DNMT1 inh, SUMO1-SIM PPI)
OC(c1cccc(CN2CCCCC2)c1)c1ncc(-c2cccc(C(F)(F)F)c2)[nH]1 (stereo not drawn)	none (no result: HKDC1 inh, Scp-1 inhibitor)
Cc1ccc(Nc2nc(=O)c3cc([N+](=O)[O-])ccc3s2)cc1	DNMT1 inh 59 | DNMT1 confirm inactive | DNMT1 interf inactive
O=C([C@H]1O[C@@H](n2ccc(=O)[nH]c2=O)[C@H](O)[C@@H]1O)N1CCN(Cc2ccccn2)CC1	none (no result: HKDC1 inh, STEP block, DNMT1 inh, Scp-1 inhibitor)
